From ChEMBL document CHEMBL1143670, “An adamantyl-substituted retinoid-derived molecule that inhibits cancer cell growth and angiogenesis by inducing apoptosis and binds to small heterodimer partner nuclear receptor: effects of modifying its carboxylate group on apoptosis, proliferation, and protein-tyrosine phosphatase activity” (J Med Chem, 2007)
Activity calls are given as the source filed them. No cut-off for these calls is given here.

What was measured:
KG-1 [1] = assay: Induction of apoptosis in retinoid-resistant KG1 cells at 5 uM after 48 hrs; format: functional, Homo sapiens
In short: (§1)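 Apoptotic cells scored by acridine orange staining. KG-1, HL-60R or MDA-MB-231 cells seeded in medium with 5% FBS, incubated overnight, then exposed to compound in Me2SO (0.1% final) for the stated time.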

[2] = Growth inhibition of retinoid-resistant H292 cells at 1 uM relative to control; format: functional; conditions: Homo sapiens, NCI-H292
In short: (§2)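 Cells seeded at 2 × 10^3 per well for H292 and DU-145 (RPMI-1640, 10% FBS) or 4 × 10^3 for MDA-MB-231 (DMEM, 10% FBS), 37 °C, 6% CO2. After 24 h attachment, treated 72 h with compound in Me2SO (0.1% final); media and compound renewed at 48 h. Viable cells by MTS reduction; triplicates per concentration.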

DU-145 [3] = assay: Growth inhibition of retinoid-resistant DU145 cells at 1 uM relative to control; format: functional; conditions: Homo sapiens; in short: as §2
KG-1 [4] = assay: Induction of apoptosis in retinoid-resistant KG1 cells at 1 uM after 48 hrs; format: functional, Homo sapiens; in short: as §1
KG-1 [5] = assay: Inhibition of cell proliferation in retinoid-resistant KG1 cells at 1 uM after 48 hrs relative to control; format: functional; conditions: Homo sapiens, KG-1, 48 h
In short: (§3)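 KG-1 cells grown in RPMI-1640 with 5% heat-inactivated FBS and gentamycin, seeded in 3 mL medium plus 5% FBS, incubated overnight. Compound then added in Me2SO (0.1% final), cells incubated for the stated time, harvested and counted by hemocytometer.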

KG-1 [6] = assay: Growth inhibition of retinoid-resistant KG1 cells at 5 uM after 48 hrs; format: functional; conditions: Homo sapiens, KG-1, 48 h; in short: as §3
DU-145 [7] = assay: Growth inhibition of retinoid-resistant DU145 cells after 72 hrs; format: functional, cell-based; conditions: Homo sapiens, DU-145, 72 h; in short: as §2
[8] = Growth inhibition of retinoid-resistant H292 cells after 72 hrs; format: functional, cell-based; conditions: Homo sapiens, NCI-H292, 72 h; in short: as §2
MDA-MB-231 [9] = assay: Growth inhibition of retinoid-resistant MDA-MB-231 cells at 1 uM relative to control; format: functional; conditions: Homo sapiens; in short: as §2
KG-1 [10] = assay: Inhibition of cell proliferation in retinoid-resistant KG1 cells after 48 hrs; format: functional, cell-based; conditions: Homo sapiens, KG-1, 48 h; in short: as §3
[11] = molecular target: Receptor-type tyrosine-protein phosphatase C, CD45 (Homo sapiens) (UniProt P08575); assay: Inhibition of CD45 PTP at 10 uM relative to control by fluorescence spectrometry
[12] = molecular target: T1, Tyrosine-protein phosphatase non-receptor type 11 (Homo sapiens, UniProt Q06124); assay: Inhibition of SHP2 PTP by fluorescence spectroscopy
T1 sequence (Q06124 whole entry): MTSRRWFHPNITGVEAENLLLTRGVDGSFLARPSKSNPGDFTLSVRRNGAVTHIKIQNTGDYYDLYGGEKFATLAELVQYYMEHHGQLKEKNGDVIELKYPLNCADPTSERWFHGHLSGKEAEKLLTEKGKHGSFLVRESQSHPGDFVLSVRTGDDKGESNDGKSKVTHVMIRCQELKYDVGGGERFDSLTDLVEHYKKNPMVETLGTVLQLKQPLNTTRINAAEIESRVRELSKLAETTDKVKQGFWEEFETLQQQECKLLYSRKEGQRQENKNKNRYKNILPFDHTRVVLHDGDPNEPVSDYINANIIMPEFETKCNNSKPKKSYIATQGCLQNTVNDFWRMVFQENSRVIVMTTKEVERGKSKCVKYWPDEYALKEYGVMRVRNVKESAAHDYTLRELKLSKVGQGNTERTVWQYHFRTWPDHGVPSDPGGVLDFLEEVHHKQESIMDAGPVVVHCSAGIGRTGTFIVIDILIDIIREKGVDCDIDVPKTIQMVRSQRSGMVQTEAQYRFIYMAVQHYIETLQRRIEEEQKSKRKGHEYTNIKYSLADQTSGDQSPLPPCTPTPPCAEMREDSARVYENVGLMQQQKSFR

MDA-MB-231 [13] = assay: Growth inhibition of retinoid-resistant MDA-MB-231 cells after 72 hrs; format: functional, cell-based; conditions: Homo sapiens, MDA-MB-231, 72 h; in short: as §2
KG-1 [14] = assay: Inhibition of cell proliferation of KG1 cells; format: functional, cell-based; conditions: Homo sapiens; in short: as §3
[15] = molecular target: T2, Nuclear receptor subfamily 0 group B member 2 (Homo sapiens) (UniProt Q15466); assay: Displacement of [5,5'-3H2]AHPN from recombinant human GST-SHP partner nuclear orphan receptor at 50 uM
T2 sequence (whole entry): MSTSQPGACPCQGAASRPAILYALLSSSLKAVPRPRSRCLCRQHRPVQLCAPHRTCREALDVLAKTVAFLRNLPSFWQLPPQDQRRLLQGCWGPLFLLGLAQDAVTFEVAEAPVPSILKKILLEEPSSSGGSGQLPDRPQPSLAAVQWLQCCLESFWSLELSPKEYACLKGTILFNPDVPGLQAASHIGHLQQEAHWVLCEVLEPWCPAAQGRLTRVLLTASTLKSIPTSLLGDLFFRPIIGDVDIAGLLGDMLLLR
In short: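 GST–human SHP fusion (150–500 ng) on glutathione-Sepharose beads preincubated on ice 45 min with unlabeled compound (50 µM final) in 0.4 mL binding buffer. [5,5′-3H2]AHPN (5 nM final) then added for 2 h at 4 °C. Beads washed, counted by scintillation directly or after elution with 50 mM NaHCO3/1% SDS.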

[16] = Inhibition of HMVE cell proliferation at 0.5 uM relative to control; format: functional; conditions: Homo sapiens
[17] = Antiproliferative activity against HMVE cells; format: functional, cell-based; conditions: Homo sapiens
HL60R = assay: (§4) Induction of apoptosis in tran-RA-resistant HL60R cells at 1 uM after 24 hrs; format: functional; conditions: Homo sapiens
MDA-MB-231 [18] = assay: Induction of apoptosis in retinoid-resistant MDA-MB-231 cells at 1 uM after 96 hrs; format: functional, Homo sapiens; in short: as §1
Mus musculus = assay: Inhibition of TPA-induced ornithine decarboxylase in mouse dorsal epidermis applied topically after 1 hr; format: functional
[19] = as §4; format: functional, Homo sapiens
Trachea = assay: Reversal of keratinization in vitamin A-deficient hamster trachea after 10 days by TOC assay; format: functional, tissue-based; conditions: Cricetinae, 240 h
F9 = assay: Induction of terminal differentiation in mouse F9 cells assessed by measuring secreted plasminogen activator activity after 3 days; format: functional, cell-based; conditions: F9, 72 h, read-out: IC50 (the source's name)

Chain of Receptor-type tyrosine-protein phosphatase C, CD45 (Homo sapiens) (P08575 whole entry, looked up): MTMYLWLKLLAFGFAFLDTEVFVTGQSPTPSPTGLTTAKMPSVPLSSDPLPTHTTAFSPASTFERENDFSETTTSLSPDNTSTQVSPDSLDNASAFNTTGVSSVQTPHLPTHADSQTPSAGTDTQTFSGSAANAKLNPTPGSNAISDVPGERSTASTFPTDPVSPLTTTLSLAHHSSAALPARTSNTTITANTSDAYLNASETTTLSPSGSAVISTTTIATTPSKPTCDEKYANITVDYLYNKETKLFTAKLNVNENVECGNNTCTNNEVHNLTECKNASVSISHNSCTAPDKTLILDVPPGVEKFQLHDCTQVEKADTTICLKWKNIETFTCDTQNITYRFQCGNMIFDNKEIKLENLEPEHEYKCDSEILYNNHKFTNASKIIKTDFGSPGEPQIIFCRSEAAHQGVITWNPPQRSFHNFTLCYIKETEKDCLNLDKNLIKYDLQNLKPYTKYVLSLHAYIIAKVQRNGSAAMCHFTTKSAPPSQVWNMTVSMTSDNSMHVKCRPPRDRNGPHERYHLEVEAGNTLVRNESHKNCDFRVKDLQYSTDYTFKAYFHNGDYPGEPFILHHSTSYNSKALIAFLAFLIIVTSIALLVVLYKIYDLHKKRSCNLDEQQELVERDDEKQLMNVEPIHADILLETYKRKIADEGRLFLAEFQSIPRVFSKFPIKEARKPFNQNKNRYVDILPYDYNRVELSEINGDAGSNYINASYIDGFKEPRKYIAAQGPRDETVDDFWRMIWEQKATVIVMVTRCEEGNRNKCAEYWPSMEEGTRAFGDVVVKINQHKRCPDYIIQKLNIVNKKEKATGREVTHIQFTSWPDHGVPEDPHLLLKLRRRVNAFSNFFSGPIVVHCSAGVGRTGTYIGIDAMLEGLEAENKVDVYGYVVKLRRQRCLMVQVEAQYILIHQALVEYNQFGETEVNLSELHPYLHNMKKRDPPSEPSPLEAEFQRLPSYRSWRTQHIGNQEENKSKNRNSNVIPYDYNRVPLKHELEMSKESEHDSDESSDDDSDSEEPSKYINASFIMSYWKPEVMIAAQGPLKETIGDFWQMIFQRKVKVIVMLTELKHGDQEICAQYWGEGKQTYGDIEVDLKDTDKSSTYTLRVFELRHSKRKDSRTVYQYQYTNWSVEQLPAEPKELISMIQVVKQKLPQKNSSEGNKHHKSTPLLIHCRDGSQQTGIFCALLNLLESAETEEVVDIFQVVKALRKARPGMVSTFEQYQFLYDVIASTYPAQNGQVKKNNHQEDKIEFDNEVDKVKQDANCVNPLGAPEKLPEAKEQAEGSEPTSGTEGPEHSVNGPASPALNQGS

IC50 (DU-145 [7]) [µM] | IC50 (MDA-MB-231 [13]) [µM] | Structure (SMILES) | Activity (KG-1 [1]) [%] | inhibition at 1 µM [2] [%] | inhibition at 1 µM (DU-145 [3]) [%] | Activity (KG-1 [4]) [%] | inhibition at 1 µM (KG-1 [5]) [%] | inhibition at 5 µM (KG-1 [6]) [%] | IC50 [8] [µM] | inhibition at 1 µM (MDA-MB-231 [9]) [%] | IC50 (KG-1 [10]) [µM] | inhibition at 0.5 µM [16] [%] | IC50 [17] [µM] | also measured
> 10 | > 10 | N#CC(C#N)=Cc1ccc(-c2ccc(O)c(C34CC5CC(CC(C5)C3)C4)c2)c(Cl)c1 | 3 | 0 | 4 | 0 | 0 | 0 | > 10 | 0 | > 5 |  |  | IC50 (KG-1 [14]): > 5 µM
> 5 | > 5 | CCOP(=O)(O)/C=C/c1ccc(-c2ccc(O)c(C34CC5CC(CC(C5)C3)C4)c2)c(Cl)c1 | 0 | 2 | 3 | 0 | 0 | 0 | > 5 | 3 | > 5 |  |  | 
15 | 24 | O=C1NC(=O)/C(=C/C=C/c2ccc(-c3ccc(O)c(C45CC6CC(CC(C6)C4)C5)c3)c(Cl)c2)S1 | 2 | 2 | 0 | 2 | 0 | 2 | 23 | 0 |  |  |  | Activity [15]: 69%
7.8 | 14 | O=CC(=O)/C=C/c1ccc(-c2ccc(O)c(C34CC5CC(CC(C5)C3)C4)c2)c(Cl)c1 | 6 | 7 | 0 | 5 | 11 | 38 | 7 | 0 | 10 |  |  | 
14 | 21 | Oc1ccc(-c2ccc(/C=C/c3nnn[nH]3)cc2Cl)cc1C12CC3CC(CC(C3)C1)C2 | 12 | 3 | 0 | 10 | 0 | 31 | 16 | 0 | 13 |  |  | 

More lines, now with the values behind:

Structure (SMILES) | IC50 (DU-145 [7]) [µM] | IC50 (MDA-MB-231 [13]) [µM] | Activity (KG-1 [1]) [%] | inhibition at 1 µM [2] [%] | inhibition at 1 µM (DU-145 [3]) [%] | Activity (KG-1 [4]) [%] | inhibition at 1 µM (KG-1 [5]) [%] | inhibition at 5 µM (KG-1 [6]) [%] | IC50 [8] [µM] | inhibition at 1 µM (MDA-MB-231 [9]) [%] | IC50 (KG-1 [10]) [µM] | inhibition at 0.5 µM [16] [%] | IC50 [17] [µM] | also measured
Oc1ccc(-c2ccc(-c3nnn[nH]3)cc2Cl)cc1C12CC3CC(CC(C3)C1)C2 | 52 | 71 | 2 | 3 | 0 | 2 | 13 | 21 | 14 | 0 | > 5 |  |  | inhibition [11]: 46%; IC50 [12]: 1.3 µM
Cc1c(-c2ccc(O)c(C34CC5CC(CC(C5)C3)C4)c2)ccc2cc(C(=O)O)ccc12 |  |  | 73 |  |  |  |  |  |  |  |  |  |  | Activity at 1 µM (KG-1 [4]; Homo sapiens, KG-1, 48 h): 51%
O=C(/C=C/c1ccc(-c2ccc(O)c(C34CC5CC(CC(C5)C3)C4)c2)c(Cl)c1)NO | 3.5 | 6.3 | 4 | 6 | 7 |  | 0 | 0 | 9 | 4 | > 5 |  |  | Activity [15]: 7%; IC50 (KG-1 [14]): > 5 µM
O=C(O)c1ccc2ccc(-c3ccc(O)c(C45CC6CC(CC(C6)C4)C5)c3)cc2c1 |  |  |  |  |  |  |  |  |  |  |  | 15 | > 0.5 | Activity (HL60R): inactive
O=C(O)c1ccc2cc(-c3ccc(O)c(C45CC6CC(CC(C6)C4)C5)c3)ccc2c1 [O-DEMETHYLATED ADAPALENE] |  |  |  |  |  |  |  |  |  |  |  |  | 0.3 | Activity [15]: 53%; Activity (MDA-MB-231 [18]): 46%; ID50 (Mus musculus): 66 nmol; Activity [19]: 98%
O=C(O)/C=C/c1ccc(-c2ccc(O)c(C34CC5CC(CC(C5)C3)C4)c2)cc1 [ADAROTENE] |  |  |  |  |  |  |  |  |  |  |  | 90 | 0.1 | inhibition [11]: 84%
CC1=C(/C=C/C(C)=C/C=C/C(C)=C/C(=O)O)C(C)(C)CCC1 [TRETINOIN] |  |  |  |  |  |  |  |  |  |  |  | 10 | > 0.5 | IC50 (Trachea): 0.01 nM; ID50 (Mus musculus): 0.19 nmol
O=C(O)c1ccc2c(Cl)c(-c3ccc(O)c(C45CC6CC(CC(C6)C4)C5)c3)ccc2c1 |  |  |  |  |  |  |  |  |  |  |  | 45 | 0.5 | 
Cc1c(-c2ccc3c(c2)C(C)(C)CCC3(C)C)ccc2cc(C(=O)O)ccc12 |  |  |  |  |  |  |  |  |  |  |  |  |  | IC50 (Trachea): 0.08 nM; ID50 (Mus musculus): 66 nmol; EC50 (F9): 0.003 µM
Oc1ccc2cc(-c3ccc(O)c(C45CC6CC(CC(C6)C4)C5)c3)ccc2c1 |  |  |  |  |  |  |  |  |  |  |  | 15 | > 0.5 | 
CC(=O)NCCCOc1cc(/C=C/C(=O)O)ccc1-c1ccc(O)c(C23CC4CC(CC(C4)C2)C3)c1 |  |  |  |  |  |  |  |  |  |  |  |  |  | Activity [15]: 72%
CC1(C)CCC(C)(C)c2cc(/C(=N\O)c3ccc4cc(C(=O)O)ccc4c3)ccc21 |  |  |  |  |  |  |  |  |  |  |  | 30 |  | 
OB(O)/C=C/c1ccc(-c2ccc(O)c(C34CC5CC(CC(C5)C3)C4)c2)c(Cl)c1 | 7 | 19 | 4 | 0 | 2 | 4 | 0 | 0 | 7.2 | 3 | > 5 |  |  | Activity [15]: 0%; IC50 (KG-1 [14]): > 5 µM
CC1(C)CCC(C)(C)c2cc(-c3ccc4cc(C(=O)O)ccc4c3)ccc21 |  |  |  |  |  |  |  |  |  |  |  |  |  | IC50 (Trachea): 0.007 nM; ID50 (Mus musculus): 2 nmol; EC50 (F9): 0.001 µM
CC1(C)CCC(C)(C)c2cc(-c3ccc(/C=C/C(=O)O)cc3)ccc21 |  |  |  |  |  |  |  |  |  |  |  |  |  | IC50 (Trachea): 0.32 nM; ID50 (Mus musculus): 7.5 nmol; EC50 (F9): 0.0003 µM
